Source: ChEMBL document CHEMBL1145965, “4-Substituted 4-hydroxycyclohexa-2,5-dien-1-ones with selective activities against colon and renal cancer cell lines” (J Med Chem, 2003)

Assays:
[1] = system: SK-OV-3; experiment: Concentration of compound that cause 50% cytotoxicity of SK-OV-3 ovarian cancer cell line; type: functional; settings: Homo sapiens, read-out: Log LC50 (the source's name) (converted)
How it was run: (§1)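 NCI 60-cell-line panel screen. Each line was seeded in 96-well plates at a density set by its growth characteristics and incubated drug-free for 24 h. Test agents were then added at five 10-fold dilutions, with a top concentration of 100 μM.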

[2] = system: Panel NCI-60 (60 carcinoma cell lines); experiment: In vitro mean growth lethal concentration in colon subpanel against 60-cell panel; type: functional; settings: Homo sapiens, read-out: Mean LC50
[3] = system: COLO 205; experiment: Concentration of compound that cause 50% cytotoxicity of COLO 205 colon cancer cell line; type: functional; settings: Homo sapiens, read-out: Log LC50 (the source's name) (converted); how it was run: as §1
[4] = system: UO-31; experiment: Concentration of compound that cause 50% cytotoxicity of UO-31 renal cancer cell line; type: functional; settings: Homo sapiens, read-out: Log LC50 (the source's name) (converted)
[5] = system: A549; experiment: Inhibitory activity against A549 lung adenocarcinoma cell line; type: functional, cell-based; settings: Homo sapiens
How it was run: (§2)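 Cells grown in RPMI 1640 with 2 mM L-glutamine and 10% fetal calf serum, 37 °C, 5% CO2. Seeded at 5 × 10³ per well, 24 h adherence, then drug 0.1 nM–100 μM final (n = 8; DMSO stocks, dilutions in medium) for 72 h.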

[6] = system: SF-295; experiment: Concentration of compound that cause 50% cytotoxicity of SF-295 CNS cancer cell line; type: functional; settings: Homo sapiens, read-out: Log LC50 (the source's name) (converted); how it was run: as §1
[7] = system: Malme-3M; experiment: Concentration of compound that cause 50% cytotoxicity of MALME -3M melanoma cell line; type: functional; settings: Homo sapiens, read-out: Log LC50 (the source's name) (converted); how it was run: as §1
[8] = system: NCI-H322M; experiment: Concentration of compound that cause 50% cytotoxicity of NCI-H322M non small cell lung cancer cell line; type: functional; settings: Homo sapiens, read-out: Log LC50 (the source's name) (converted); how it was run: as §1
[9] = system: SW-620; experiment: Concentration of compound that cause 50% cytotoxicity of SW-620 colon cancer cell line; type: functional; settings: Homo sapiens, read-out: LC50 (the source's name); how it was run: as §1
[10] = system: 786-0; experiment: Concentration of compound that cause 50% cytotoxicity of 786-0 renal cancer cell line; type: functional; settings: Homo sapiens, read-out: Log LC50 (the source's name) (converted); how it was run: as §1
[11] = system: HT-29; experiment: Inhibitory activity against HT-29 colon cancer cell line; type: functional, cell-based; settings: Homo sapiens; how it was run: as §2
[12] = system: IGROV-1; experiment: Concentration of compound that cause 50% cytotoxicity of IGROV1 ovarian cancer cell line; type: functional; settings: Homo sapiens, read-out: Log LC50 (the source's name) (converted); how it was run: as §1
[13] = system: RXF 393; experiment: Concentration of compound that cause 50% cytotoxicity of RXF393 renal cancer cell line; type: functional; settings: Homo sapiens, read-out: Log LC50 (the source's name) (converted); how it was run: as §1
[14] = system: MDA-MB-231; experiment: Concentration of compound that cause 50% cytotoxicity of MDA-MB-231/ATCC breast cancer cell line; type: functional; settings: Homo sapiens, read-out: Log LC50 (the source's name) (converted); how it was run: as §1
[15] = system: MOLT-4; experiment: Concentration of compound that cause 50% cytotoxicity of MOLT-4 leukemia cell line; type: functional; settings: Homo sapiens, read-out: LC50 (the source's name); how it was run: as §1
[16] = system: HOP-62; experiment: Concentration of compound that cause 50% cytotoxicity of HOP-62 non small cell lung cancer cell line; type: functional; settings: Homo sapiens, read-out: Log LC50 (the source's name) (converted); how it was run: as §1
[17] = system: SR; experiment: Concentration of compound that cause 50% cytotoxicity of SR leukemia cell line; type: functional; settings: Homo sapiens, read-out: LC50 (the source's name); how it was run: as §1
[18] = system: OVCAR-5; experiment: Concentration of compound that cause 50% cytotoxicity of OVCAR-5 ovarian cancer cell line; type: functional; settings: Homo sapiens, read-out: Log LC50 (the source's name) (converted); how it was run: as §1
[19] = system: OVCAR-3; experiment: Concentration of compound that cause 50% cytotoxicity of OVCAR-3 ovarian cancer cell line; type: functional; settings: Homo sapiens, read-out: Log LC50 (the source's name) (converted); how it was run: as §1
[20] = system: BT-549; experiment: Concentration of compound that cause 50% cytotoxicity of BT-549 breast cancer cell line; type: functional; settings: Homo sapiens, read-out: Log LC50 (the source's name) (converted); how it was run: as §1
[21] = system: SK-MEL-2; experiment: Concentration of compound that cause 50% cytotoxicity of SK-MEL-2 melanoma cell line; type: functional; settings: Homo sapiens, read-out: Log LC50 (the source's name) (converted); how it was run: as §1
[22] = system: K562; experiment: Concentration of compound that cause 50% cytotoxicity of K-562 leukemia cell line; type: functional; settings: Homo sapiens, read-out: LC50 (the source's name); how it was run: as §1
[23] = system: MCF7; experiment: Concentration of compound that cause 50% cytotoxicity of MCF-7 breast cancer cell line; type: functional; settings: Homo sapiens, read-out: Log LC50 (the source's name) (converted); how it was run: as §1
[24] = system: UACC-257; experiment: Concentration of compound that cause 50% cytotoxicity of UACC-257 melanoma cell line; type: functional; settings: Homo sapiens, read-out: Log LC50 (the source's name) (converted)
[25] = system: HL-60; experiment: Concentration of compound that cause 50% cytotoxicity of HL-60(TB) leukemia cell line; type: functional; settings: Homo sapiens, read-out: Log LC50 (the source's name) (converted); how it was run: as §1
[26] = system: NCI-H226; experiment: Concentration of compound that cause 50% cytotoxicity of NCI-H226 non small cell lung cancer cell line; type: functional; settings: Homo sapiens, read-out: Log LC50 (the source's name) (converted); how it was run: as §1
[27] = system: NCI/ADR-RES; experiment: Concentration of compound that cause 50% cytotoxicity of NCI/ADR-RES breast cancer cell line; type: functional; settings: Homo sapiens, read-out: LC50 (the source's name); how it was run: as §1
[28] = system: MDA-MB-435; experiment: Concentration of compound that cause 50% cytotoxicity of MDA-MB-435 breast cancer cell line; type: functional; settings: Homo sapiens, read-out: Log LC50 (the source's name) (converted); how it was run: as §1
[29] = system: MCF7; experiment: Inhibitory activity against MCF-7 mammary carcinoma cell line; type: functional, cell-based; settings: Homo sapiens; how it was run: as §2
[30] = system: OVCAR-4; experiment: Concentration of compound that cause 50% cytotoxicity of OVCAR-4 ovarian cancer cell line; type: functional; settings: Homo sapiens, read-out: Log LC50 (the source's name) (converted); how it was run: as §1
[31] = system: HT-29; experiment: Concentration of compound that cause 50% cytotoxicity of HT-29 colon cancer cell line; type: functional; settings: Homo sapiens, read-out: Log LC50 (the source's name) (converted); how it was run: as §1
[32] = system: CCRF-CEM; experiment: Concentration of compound that cause 50% cytotoxicity of CCRF-CEM leukemia cell line; type: functional; settings: Homo sapiens, read-out: Log LC50 (the source's name) (converted); how it was run: as §1

## O=C1C=CC(O)(c2nc3ccccc3s2)C=C1
[1]
  CC50: 38 µM
[2]
  CC50: 1.76 µM
[3]
  CC50: 5.13 µM
[4]
  CC50: 0.955 µM
[5]
  IC50: 2.35 µM
[6]
  CC50: 4.68 µM
[7]
  CC50: 2.34 µM
[8]
  CC50: 23.4 µM
[9]
  CC50: > 4 µM
[10]
  CC50: 1.05 µM
[11]
  IC50: 0.38 µM
[12]
  CC50: 5.37 µM
[13]
  CC50: 0.575 µM
[14]
  CC50: 5.75 µM
[15]
  CC50: > 4 µM
[16]
  CC50: 12.6 µM
[17]
  CC50: > 4 µM
[18]
  CC50: 1.86 µM
[19]
  CC50: 2.88 µM
[20]
  CC50: 4.79 µM
[21]
  CC50: 7.08 µM
[22]
  CC50: > 4 µM
[23]
  CC50: 4.07 µM
[24]
  CC50: 9.77 µM
[25]
  CC50: 0.741 µM
[26]
  CC50: 23.4 µM
[27]
  CC50: > 4 µM
[28]
  CC50: 1.51 µM
[29]
  IC50: 0.35 µM
[30]
  CC50: 3.8 µM
[31]
  CC50: 0.692 µM
[32]
  CC50: 2.57 µM
